The EC50 is the concentration needed to bring the measured effect to its halfway point. A low value points to a more potent agent.

For 16 molecules, Activity, inhibition and EC50 results are on record in ChEMBL document CHEMBL3351899, “Novologues containing a benzamide side chain manifest anti-proliferative activity against two breast cancer cell lines” (Bioorg Med Chem Lett, 2014).

For test [1], the system named is MCF7. The test is described as follows: Antiproliferative activity against human MCF7 cells. The test is classed as functional. The gist of the method:
(§1)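 Cell-based antiproliferation assay in SKBr3 (ER-negative, HER2-overexpressing) and MCF-7 (ER-positive) breast cancer cells. Values are mean ± standard deviation from at least two separate experiments, each run in triplicate.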

Test [2] is described as follows: Antiproliferative activity against human SKBR3 cells. The test is classed as functional, cell-based, SK-BR-3. Particulars: for EC50: Homo sapiens, SK-BR-3. The gist of the method:
as §1

For test [3], the target named is Heat shock protein HSP 90-beta (Homo sapiens) (UniProt P08238). The test is described as follows: Inhibition of HSP90-mediated Raf-1 degradation in human MCF7 cell lysate after 24 hrs by Western blot analysis. The format is cell-based. Summed up: (§2)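 MCF7 cells grown to confluence, seeded at 0.4 x 10^6 cells/well, incubated 24 h, then treated 24 h with varying compound concentrations (0.25% DMSO final) or DMSO vehicle; geldanamycin 0.5 µM as positive control. Cells lysed with protease/phosphatase inhibitors and clarified at 14,000g, 15 min, 4 °C. 5 µg protein run on reducing 10% gels, PVDF transfer, immunoblot with HRP secondary and chemiluminescent detection; actin as loading control.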
(In general: Immunoblotting shows a protein as a band on a membrane.)

For test [4] the target is unchanged. Description: Inhibition of HSP90-mediated p-Akt degradation in human MCF7 cell lysate after 24 hrs by Western blot analysis. The test is classed as cell-based. The gist of the method: as §2
For test [5] the target is unchanged. The test is described as follows: Inhibition of HSP90-mediated Her2 degradation in human MCF7 cell lysate after 24 hrs by Western blot analysis. The format is cell-based. Summed up:
as §2

In test [6] the test system is MCF7. Description: Effect on HSP90 level in human MCF7 cell lysate at 1 to 25 uM after 24 hrs by Western blot analysis. The format is functional, cell-based. The gist of the method: as §2

Activity calls are given as the source filed them. The calls are words filed in the database; no cut-off is given here. Bounds are passed on as bounds.

Heat shock protein HSP 90-beta (Homo sapiens), sequence (P08238 whole entry): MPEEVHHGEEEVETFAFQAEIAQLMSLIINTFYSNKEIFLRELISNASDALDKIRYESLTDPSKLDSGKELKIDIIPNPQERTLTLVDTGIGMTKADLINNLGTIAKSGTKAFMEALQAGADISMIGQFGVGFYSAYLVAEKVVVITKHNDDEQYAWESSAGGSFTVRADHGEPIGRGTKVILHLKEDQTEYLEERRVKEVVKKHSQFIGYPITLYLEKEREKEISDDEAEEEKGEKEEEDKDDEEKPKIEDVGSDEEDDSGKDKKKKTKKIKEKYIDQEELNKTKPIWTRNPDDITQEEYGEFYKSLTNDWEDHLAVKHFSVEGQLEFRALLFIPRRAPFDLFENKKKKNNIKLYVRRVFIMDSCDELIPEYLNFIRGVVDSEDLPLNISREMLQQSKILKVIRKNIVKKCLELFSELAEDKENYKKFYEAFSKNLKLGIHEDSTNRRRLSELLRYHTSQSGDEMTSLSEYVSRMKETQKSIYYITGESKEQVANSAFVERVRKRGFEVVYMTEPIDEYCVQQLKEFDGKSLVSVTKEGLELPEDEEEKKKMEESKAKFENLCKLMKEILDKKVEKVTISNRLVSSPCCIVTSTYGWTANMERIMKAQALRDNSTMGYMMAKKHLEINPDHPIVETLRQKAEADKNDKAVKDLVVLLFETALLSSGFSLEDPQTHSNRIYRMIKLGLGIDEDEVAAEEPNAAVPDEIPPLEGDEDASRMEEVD

Turning to `COc1ccc(C(=O)NCCc2ccc(OC3CCN(C)CC3)cc2-c2cccc(C(F)(F)F)c2)cc1`, the Activity was 4.82 µM with MCF7 [1] and 2.71 µM in test [2].
As for `COc1cccc(-c2cc(C(=O)NCCc3ccc(O[C@@H]4OC(C)(C)[C@H](OC)[C@@H](O)[C@H]4O)cc3-c3cccc(C(F)(F)F)c3)ccc2OC)c1`, the Activity in the test with MCF7 [1] amounted to 18.4 µM; in test [2], 13.98 µM.
Turning to `CN1CCC(Oc2ccc(CCNC(=O)c3ccc(Cl)cc3)c(-c3cccc(C(F)(F)F)c3)c2)CC1`, the Activity in the test on MCF7 [1] stood at 2.11 µM; in test [2], 1.87 µM.
Take `COc1cccc(-c2cc(C(=O)NCCc3ccc(OC4CCN(C)CC4)cc3-c3cccc(C(F)(F)F)c3)ccc2OC)c1`: the inhibition result in test [3], in test [4] and in test [5] was “Dose-dependent effect” each time. In addition, the Activity is 1.62 µM with MCF7 [1] and 1.52 µM in test [2]. Further, in the test with MCF7 [6], the result was Active.
As to `COc1cccc(-c2cc(C(=O)NCCc3ccc(OC4CCN(C)CC4)cc3-c3cccc(F)c3)ccc2OC)c1`, the Activity in the test on MCF7 [1] worked out at 3.19 µM; in test [2] it was 2.82 µM.
Turning to `CN1CCC(Oc2ccc(CCNC(=O)c3ccc(C(C)(C)C)cc3)c(-c3cccc(C(F)(F)F)c3)c2)CC1`, the results for the Activity (in the test on MCF7 [1]; in test [2]) were 1.48 µM and 1.16 µM, respectively.
`COc1cccc(-c2cc(C(=O)NCCc3ccc(OC4CCN(C)CC4)cc3-c3cccc(Cl)c3)ccc2OC)c1`: the Activity with MCF7 [1] amounted to 6.87 µM; in test [2], 5.63 µM.
For the molecule `CO[C@@H]1[C@@H](O)[C@@H](O)[C@H](Oc2ccc(CCNC(=O)c3ccccc3)c(-c3cccc(C(F)(F)F)c3)c2)OC1(C)C`, the Activity in the test with MCF7 [1] is 44.44 µM; in test [2], 41.9 µM.
`CO[C@@H]1[C@@H](O)[C@@H](O)[C@H](Oc2ccc(CCNC(C)=O)c(-c3cccc(C(F)(F)F)c3)c2)OC1(C)C`: in the test on MCF7 [1], the Activity was greater than 500 µM. Besides, the EC50 in test [2] was greater than 500000 nM.
Consider `CO[C@@H]1[C@@H](O)[C@@H](O)[C@H](Oc2ccc(CCNC(=O)c3ccc(C(C)(C)C)cc3)c(-c3cccc(C(F)(F)F)c3)c2)OC1(C)C`, for which the Activity was found to be 23.69 µM in the test on MCF7 [1] and 21.78 µM in test [2].
`CO[C@@H]1[C@@H](O)[C@@H](O)[C@H](Oc2ccc(CCNC(=O)c3ccc(Cl)cc3)c(-c3cccc(C(F)(F)F)c3)c2)OC1(C)C`: the results for the Activity (in the test on MCF7 [1]; in test [2]) were 11.69 µM and 14.48 µM, respectively.
Take `COc1cccc(-c2cc(OC3CCN(C)CC3)ccc2CCNC(=O)c2ccc(OC)c(-c3cccc(OC)c3)c2)c1`: the Activity in the test with MCF7 [1] came out at 12.36 µM; in test [2], 11.54 µM.
For `COc1ccc(C(=O)NCCc2ccc(O[C@@H]3OC(C)(C)[C@H](OC)[C@@H](O)[C@H]3O)cc2-c2cccc(C(F)(F)F)c2)cc1`, the Activity stood at 12.1 µM in the test with MCF7 [1] and 14.02 µM in test [2].
The like results for `COc1cccc(-c2cc(C(=O)NCCc3ccc(OC4CCN(C)CC4)cc3-c3ccccc3)ccc2OC)c1` were, in that order, 8.12 µM and 6.77 µM.
`CN1CCC(Oc2ccc(CCNC(=O)c3ccccc3)c(-c3cccc(C(F)(F)F)c3)c2)CC1`: the Activity in the test with MCF7 [1] turned out to be 15.07 µM; in test [2], 13.22 µM.
Molecule `CO[C@@H]1[C@@H](O)[C@@H](O)[C@H](Oc2ccc3cc(NC(C)=O)c(=O)oc3c2C)OC1(C)C` registered an EC50 in test [2] of 10 nM.
